ChEMBL document CHEMBL1629555, “Antimalarial activity of phenylthiazolyl-bearing hydroxamate-based histone deacetylase inhibitors” (Antimicrob Agents Chemother, 2008)
Active and inactive are the calls of the source. No cut-off for these calls is given here.

Assays:
Plasmodium falciparum [1] = assay: Antimalarial activity against drug-resistant Plasmodium falciparum W2; type: functional, organism-based
Plasmodium falciparum [2] = assay: Antimalarial activity against drug-resistant Plasmodium falciparum TM91C235; type: functional, organism-based
[3] = Selectivity index, ratio of LC50 for mouse RAW264.7 cells to IC50 for Plasmodium falciparum; conditions: raw264.7
Plasmodium berghei [4] = assay: Antimalarial activity against Plasmodium berghei infected in mouse assessed as effect on cure rate at split dose of 80 mg/kg/day, po for 3 days; type: functional, organism-based
Method in brief: (§1)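 Mice were infected ip with 10^6 P. berghei-parasitized erythrocytes. The compound was given in hydroxyethylcellulose-Tween 20 vehicle, 5 mice per group, starting on day 3 post-infection. Regimens were once-daily or split daily oral doses over 3 days, subcutaneous dosing, or dosing over 7 days. Read-outs were posttreatment parasitemia on day 6 as a fraction of controls and the number of mice cured.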

Plasmodium berghei [5] = assay: Antimalarial activity against Plasmodium berghei infected in mouse assessed as effect on cure rate at split dose of 320 mg/kg/day, po for 3 days; type: functional, organism-based; method in brief: as §1
Plasmodium berghei [6] = assay: Antimalarial activity against Plasmodium berghei infected in mouse assessed as effect on cure rate at single dose of 20 mg/kg/day, po for 3 days; type: functional, organism-based; method in brief: as §1
Plasmodium berghei [7] = assay: Antimalarial activity against Plasmodium berghei infected in mouse assessed as effect on cure rate at 130 mg/kg/day, po for 7 days; type: functional, organism-based; method in brief: as §1
Plasmodium berghei [8] = assay: Antimalarial activity against Plasmodium berghei infected in mouse assessed as parasitemia level at split dose of 80 mg/kg/day, po for 3 days measured on day 6 relative to control; type: functional
Method in brief: (§2)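 Blood-stage P. berghei model: mice inoculated ip with 10^6 parasitized erythrocytes. Oral treatment for 3 days, with the daily dose split, in hydroxyethylcellulose-Tween 20 vehicle. Day-6 parasitemia expressed as a fraction of control parasitemia.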

Plasmodium berghei [9] = assay: Antimalarial activity against Plasmodium berghei infected in mouse assessed as parasitemia level at split dose of 160 mg/kg/day, po for 3 days measured on day 6 relative to control; type: functional; method in brief: as §2
Plasmodium berghei [10] = assay: Antimalarial activity against Plasmodium berghei infected in mouse assessed as parasitemia level at split dose of 640 mg/kg/day, po for 3 days measured on day 6 relative to control; type: functional; method in brief: as §2
Plasmodium berghei [11] = assay: Antimalarial activity against Plasmodium berghei infected in mouse assessed as parasitemia level at single dose of 20 mg/kg/day, po for 3 days measured on day 6 relative to control; type: functional
Method in brief: (§3)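 Mice infected intraperitoneally with 10^6 P. berghei-parasitized erythrocytes. Drug given orally once daily on days 3, 4 and 5 post-infection in hydroxyethylcellulose-Tween 20 vehicle, 5 mice per dose group. Parasitemia measured on day 6 and expressed as a fraction of untreated control parasitemia.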

Plasmodium berghei [12] = assay: Antimalarial activity against Plasmodium berghei infected in mouse assessed as parasitemia level at single dose of 40 mg/kg/day, po for 3 days measured on day 6 relative to control; type: functional; method in brief: as §3
Mus musculus [13] = assay: Toxicity in Plasmodium berghei-infected mouse assessed as mortality at split dose of 80 mg/kg/day, po for 3 days; type: organism-based; set-up: route oral; conditions: in vivo, 72 h
Mus musculus [14] = assay: Toxicity in Plasmodium berghei-infected mouse assessed as mortality at split dose of 160 mg/kg/day, po for 3 days; type: organism-based; set-up: route oral; conditions: in vivo, 72 h
Mus musculus [15] = assay: Toxicity in Plasmodium berghei-infected mouse assessed as mortality at split dose of 640 mg/kg/day, po for 3 days; type: organism-based; set-up: route oral; conditions: in vivo, 72 h
Plasmodium berghei [16] = assay: Antimalarial activity against Plasmodium berghei infected in mouse assessed as parasitemia level at 0.32 mg/kg/day for 3 days measured on day 6 in presence of 4 mg/kg/day chloroquine (reference value: 37%); type: functional
Plasmodium berghei [17] = assay: Antimalarial activity against Plasmodium berghei infected in mouse assessed as parasitemia level at 12.8 mg/kg/day for 3 days measured on day 6 in presence of 16 mg/kg/day chloroquine (reference value: 37%); type: functional
Method in brief: (§4)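 Mice were infected ip with 10^6 P. berghei-parasitized erythrocytes. The compound was given orally once daily on days 3, 4 and 5 post-infection in hydroxyethylcellulose-Tween 20 vehicle, alone or together with chloroquine, with 5 mice per dose group. Parasitemia (%) was read on days 3 and 6, and cures were counted as animals cured out of 5.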

Plasmodium berghei [18] = assay: Antimalarial activity against Plasmodium berghei infected in mouse assessed as effect on cure rate at 3.2 mg/kg/day for 3 days measured on day 6 in presence of 4 mg/kg/day chloroquine (reference value: 37%); type: functional, organism-based
Plasmodium falciparum [19] = assay: Antimalarial activity against chloroquine-resistant Plasmodium falciparum FVO infected in Aotus lemurinus leminurus monkey assessed as reduction in parasitemia at 8 mg/kg/day, po for 3 days; type: functional, organism-based
Plasmodium falciparum [20] = assay: Antimalarial activity against chloroquine-resistant Plasmodium falciparum FVO infected in Aotus lemurinus leminurus monkey assessed as reduction in parasitemia at 32 mg/kg/day, po for 3 days; type: functional, organism-based
[21] = Half life in mouse liver microsomes by LC/MS analysis; type: ADME, Microsome
[22] = Cmax in ICR mouse at 50 mg/kg/day, po by LC/MS analysis; type: ADME, organism-based; set-up: dose 50 mg/kg/day, route oral; conditions: in vivo
Method in brief: (§5)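 Male ICR mice, 8 weeks old, got one 50 mg/kg dose either orally or subcutaneously, with three groups of six mice per route. One mouse per group was killed at 15, 30 and 60 min and at 3, 6 and 24 h. Plasma was deproteinized with 2 volumes of acetonitrile and analysed by LC-MS/MS on a C18 column against 0–500 ng/ml standards, with parent and acid metabolite measured in the same sample. Each six-mouse group was treated as one "animal" and fitted to a two-compartment model. AUC was taken by the linear trapezoidal rule extrapolated to infinity, and Cmax and Tmax were read per "animal".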

[23] = Tmax in ICR mouse at 50 mg/kg/day, po by LC/MS analysis; type: ADME, organism-based; set-up: route oral; conditions: in vivo; method in brief: as §5
Plasmodium berghei [24] = assay: Antimalarial activity against Plasmodium berghei infected in mouse assessed as parasitemia level at 160 mg/kg/day for 3 days measured on day 3 (reference value: 0.46%); type: functional; method in brief: as §4
Plasmodium berghei [25] = assay: Antimalarial activity against Plasmodium berghei infected in mouse assessed as parasitemia level at 320 mg/kg/day for 3 days measured on day 6 (reference value: 37%); type: functional; method in brief: as §4
Plasmodium berghei [26] = assay: Antimalarial activity against Plasmodium berghei infected in mouse assessed as parasitemia level at 32 mg/kg/day for 3 days measured on day 6 (reference value: 37%); type: functional; method in brief: as §4
Plasmodium berghei [27] = assay: Antimalarial activity against Plasmodium berghei infected in mouse assessed as effect on cure rate at 160 mg/kg/day for 3 days; type: functional, organism-based; method in brief: as §4
Plasmodium berghei [28] = assay: Antimalarial activity against Plasmodium berghei infected in mouse assessed as effect on cure rate at 32 mg/kg/day for 3 days; type: functional, organism-based; method in brief: as §4
Plasmodium berghei [29] = assay: Antimalarial activity against Plasmodium berghei infected in mouse assessed as effect on cure rate at 3.2 mg/kg/day for 3 days; type: functional, organism-based
Plasmodium falciparum [30] = assay: Antimicrobial activity against Plasmodium falciparum D6 infected in Aotus lemurinus lemurinus monkey at […] in presence of 4 mg/kg chloroquine; type: functional
Plasmodium falciparum [31] = assay: Antimicrobial activity against Plasmodium falciparum D6 infected in Aotus lemurinus lemurinus monkey at […] in presence of azithromycin; type: functional
Plasmodium berghei [32] = assay: Antimalarial activity against Plasmodium berghei infected in mouse assessed as parasitemia level at 160 mg/kg/day for 3 days measured on day 3 in presence of 2 […] chloroquine (reference value: 0.46%); type: functional; method in brief: as §4
Plasmodium berghei [33] = assay: Antimalarial activity against Plasmodium berghei infected in mouse assessed as parasitemia level at 32 mg/kg/day for 3 days measured on day 3 in presence of 3.6 mg/kg/day chloroquine (reference value: 0.46%); type: functional; method in brief: as §4

For `Nc1cccc(-c2csc(NC(=O)CCCCCCC(=O)NO)n2)c1`, the IC50 (Plasmodium falciparum [1]) was 1.6 nM, the IC50 (Plasmodium falciparum [2]) was 1.5 nM and the selectivity ratio [3] was 1080. For the same compound, the Activity (Plasmodium berghei [4]) was “inactive”, the Activity (Plasmodium berghei [5]) was “inactive” and the Activity (Plasmodium berghei [6]) was “inactive”. The Activity (Plasmodium berghei [7]) was “inactive”, the “fold change (FC)” value (Plasmodium berghei [8]) was 0.05 and the “fold change (FC)” value (Plasmodium berghei [9]) was 0.03. For the same compound, the “fold change (FC)” value (Plasmodium berghei [10]) was 0.001, the “fold change (FC)” value (Plasmodium berghei [11]) was 0.57 and the “fold change (FC)” value (Plasmodium berghei [12]) was 0.12. For the same compound, the Activity (Mus musculus [13]) was “Non-toxic”, the Activity (Mus musculus [14]) was “Non-toxic” and the Activity (Mus musculus [15]) was “Non-toxic”. For the same compound, the Activity (Plasmodium berghei [16]) was 0.024%, the Activity (Plasmodium berghei [17]) was 0% and the Activity (Plasmodium berghei [18]) was “inactive”. For the same compound, the inhibition (Plasmodium falciparum [19]) was “inactive”, the inhibition (Plasmodium falciparum [20]) was “Active” and the half-life [21] was 11 min. The Cmax [22] was 2500 ng/mL, the Tmax [23] was 49.8 min and the Activity (Plasmodium berghei [24]) was 0.64%. The Activity (Plasmodium berghei [25]) was 0.107%, the Activity (Plasmodium berghei [26]) was 21% and the Activity (Plasmodium berghei [27]) was “inactive”. For the same compound, the Activity (Plasmodium berghei [28]) was “inactive”, the Activity (Plasmodium berghei [29]) was “inactive” and the “fractional inhibitory concentration index (FICI)” value (Plasmodium falciparum [30]) was 2.2. The “fractional inhibitory concentration index (FICI)” value (Plasmodium falciparum [31]) was 1.7, the Activity (Plasmodium berghei [32]) was 0.5% and the Activity (Plasmodium berghei [33]) was 0.44%.
